Arrestin-AP2 inh: blocks beta-arrestin peptide binding to AP2 adaptin. FITC-arrestin peptide / GST-AP2 beads, flow cytometry; AP2 beta2 appendage carries R879A mutation. inhibition, % at 10 µM. 0.31% of 340,000 active;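 active = inhibition above a set limit, near 3 SD of compounds lacking own fluorescence, cut at about 54% in these data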;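 note: plate controls were DMSO wells for no effect and 5 µM unlabelled arrestin peptide for full effect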
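System: GST-AP2 R879A glutathione beads; medium: PBS, Tween 20 0.05%, BSA 0.1%; reagent: fluorescein-tagged arrestin peptide at 50 nM final; schedule: pre-incubation 12 min, peptide binding 1 h, room temperature; detection: flow cytometry, FL1 (488/535 nm); read-out: inhibition as reduced fluorescein signal on beads, percent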
H9c2 TAG inh: inhibitors of triacylglycerol accumulation | H9c2 cells, Nile Red lipid (TAG) fluorescence; cells loaded with 200 µM oleic acid | inhibition, % at 12.5 µM | 0.66% of 230,000 active | AID 651582;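 active = pattern-corrected inhibition of lipid staining of at least 50% with the nuclear-stain viability signal not falling by more than 50%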;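 note: 0% = DMSO wells and 100% = triacsin C control wells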
NTR1 ag: agonists of human neurotensin receptor NTR1. NTR1-U2OS beta-arrestin-GFP spot imaging, agonist mode. activation, % at 20 µM. P30989. 0.17% of 330,000 active;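 active = activation at or above 40% of the spot to cytoplasm intensity ratio, with at least 20 cells analyzed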;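 note: 0% = DMSO without peptide and 100% = 100 nM NTR1 peptide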
GRK2 inh: human GRK2 inhibition via aptamer displacement; P25098; bead flow cytometry, FAM-aptamer displacement from GRK2; inhibition of aptamer binding, % at 10 µM; 0.59% of 330,000 active; AID 488847;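 active = inhibition of aptamer binding above 40%, roughly 3 SD of noise, on plates passing a quality check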;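 note: median bead fluorescence of bound FAM aptamer so fluorescent compounds give negative values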
Target sequence (P25098 whole entry, looked up): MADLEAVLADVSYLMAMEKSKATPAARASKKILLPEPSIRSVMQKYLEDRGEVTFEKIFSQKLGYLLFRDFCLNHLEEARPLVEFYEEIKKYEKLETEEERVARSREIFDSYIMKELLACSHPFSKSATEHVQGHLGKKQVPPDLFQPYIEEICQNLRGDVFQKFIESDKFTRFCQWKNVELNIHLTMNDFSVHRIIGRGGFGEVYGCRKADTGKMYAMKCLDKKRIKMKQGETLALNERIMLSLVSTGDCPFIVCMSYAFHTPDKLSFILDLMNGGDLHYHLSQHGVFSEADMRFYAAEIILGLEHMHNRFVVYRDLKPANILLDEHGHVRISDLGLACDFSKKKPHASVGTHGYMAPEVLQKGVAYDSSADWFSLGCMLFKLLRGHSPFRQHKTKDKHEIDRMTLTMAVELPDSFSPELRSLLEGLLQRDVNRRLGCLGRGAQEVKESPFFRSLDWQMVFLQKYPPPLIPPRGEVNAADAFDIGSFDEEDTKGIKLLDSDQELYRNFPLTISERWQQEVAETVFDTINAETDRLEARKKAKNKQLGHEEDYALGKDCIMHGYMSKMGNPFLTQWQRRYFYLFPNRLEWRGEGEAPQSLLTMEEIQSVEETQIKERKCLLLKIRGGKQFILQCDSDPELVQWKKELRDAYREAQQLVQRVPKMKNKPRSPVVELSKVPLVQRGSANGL
Beta2AR agonist: agonists of human beta-2 adrenergic receptor inducing internalization. Am2.2-beta2AR cells, FAP receptor internalization, flow cytometry. 0.43% of 340,000 active. AID 504454. response, % (test concentration not listed). P07550;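 active = response above a set limit, near 3 SD of response in nonfluorescent compounds, cut at about 42% in these data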
Hep lipid drop: modulators of hepatic lipid droplet formation. inhibition, % at 6.5 µM. 0.4% of 240,000 active. AML12 mouse hepatocytes, oleate lipid droplets, BODIPY imaging;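 active = lipid droplet intensity inhibited by at least 50%, with more than 500 cells counted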
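Technique: fluorescence imaging, 20x objective, two fields per well / Assay system: AML12 hepatocytes (mouse) / Measure: % inhibition of lipid droplet signal / Doses: 6.5 µM single-point dosing / Incubation: overnight exposure / Reagent: 100 µM oleic acid challenge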
GRK2 inh confirm: human GRK2 inhibition confirmation, cherry pick 1 | 4% of 2,000 active | aptamer displacement, % at 10 µM | bead-bound GRK2, FAM-aptamer displacement, flow cytometry | shares compounds with GRK2 inh | AID 504451;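 active = aptamer displacement above 40%, near three times the noise of non-fluorescent compounds, on plates passing quality checks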;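 note: negative values mostly reflect intrinsic compound fluorescence rather than true enhancement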
Aptamer quench: counter-screen for GRK2 aptamer inhibitors: fluorescent aptamer quenchers | shares compounds with GRK2 inh | 110 tested, under 10 active | fluorescence change (kMESF span), kMESF (concentration not given with the values) | Fluorescent RNA aptamer beads, quenching, flow cytometry; active compounds read high;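 active = compounds whose bead fluorescence drops by more than 37 kMESF across the dose range, marking them as dye quenchers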
FAM quench CP1: counter-screen for GRK2 aptamer inhibitors: fluorescent aptamer quenchers; shares compounds with GRK2 inh; Carboxyfluorescein RNA aptamer on beads, flow cytometry quenching; active compounds read low; fluorescence response (% of DMSO), % at 10 µM; 2,000 tested, under 10 active; AID 504580;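 active = compounds that quench the bead-bound fluorescent RNA probe, cutting fluorescence to under half of the solvent control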;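 note: counterscreen run without GRK2 so only probe quenching by compound is measured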
NTR1 ag confirm: confirmation of agonists of human NTR1 | NTR1-U2OS beta-arrestin-GFP translocation imaging | shares compounds with NTR1 ag | AID 504550 | 38% of 480 active | activation, % at 20 µM;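 active = mean activation at 20 µM of at least 40%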;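 note: 0% = DMSO without peptide and 100% = 100 nM NTR1 peptide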
* = called active by the depositor; . = no result shown. A selection: hits, their analogues and other compounds. The true share with any hit is near 2%.

SMILES | Arrestin-AP2 inh | H9c2 TAG inh | NTR1 ag | GRK2 inh | Beta2AR agonist | Hep lipid drop | GRK2 inh confirm | FAM quench CP1 | others
Cc1cc(/C=C2/C(=O)NC(=O)N(Cc3ccco3)C2=O)c(C)n1-c1ccccc1 | 1 | . | 86* | 2 | 2 | 6 | . | . | NTR1 ag confirm=2
O=C1NC(=O)N(c2ccc3c(c2)OCO3)C(=O)/C1=C\c1ccc(-c2ccccc2C(=O)O)o1 | -7 | -6 | 0 | 60* | 3 | -2 | 47* | 96 | Aptamer quench=4.3
CCOC(=O)C(O)(c1ccc(NC(=S)NC(=O)c2ccc(Cl)cc2Cl)c(C)c1)C(F)(F)F (stereo not drawn) | 10 | . | 45* | 0 | 1 | 8 | . | . | NTR1 ag confirm=11
CN(C)c1ccc(/C=C/c2cc[n+](C)c3ccccc23)cc1 | -17 | -25 | . | . | -38 | -19 | . | .
Cc1cc(=O)oc2c(C)c(OCC(=O)N3CCN(Cc4ccccc4)CC3)ccc12 | 18 | . | 0 | 0 | 9 | 4 | 4 | 102
CC(C)c1ccc(N2C(=O)NC(=O)/C(=C\C=C\c3ccco3)C2=O)cc1 | . | . | 42* | 11 | . | -47 | . | . | NTR1 ag confirm=52*
CC(C)N1C(=O)/C(=C/C=C/c2ccco2)C(=O)N(Cc2ccco2)C1=O | -6 | -13 | 9 | 16 | 19 | . | 11 | 103
CC(=O)OC(C)(C)/C=C/C(=O)C(C)(O)C1C(O)CC2(C)C3CC=C4C(CC(O)C(=O)C4(C)C)C3(C)C(=O)CC12C (stereo not drawn) | -2 | 43 | . | . | 16 | . | . | .
CN(C)[C@@H]1C(=O)C(C(N)=O)=C(O)[C@@]2(O)C(=O)C3=C(O)c4c(O)cccc4[C@@](C)(O)C3C[C@@H]12 (stereo partly drawn) | 10 | 6 | 0 | 3 | 8 | . | . | .
COC(=O)C1=C(c2ccc(-c3ccccc3)c(F)c2)C[C@@H]2CC[C@H]1N2C(=O)NC1CCCCC1 | 5 | -22 | -1 | 0 | -8 | . | . | .
O=C(O)c1cccc2c1NC(C(=O)O)C1CC(Sc3ccccc3[N+](=O)[O-])C(Cl)C21 (stereo not drawn) | -3 | . | . | 60* | -7 | 7 | 41* | 104 | Aptamer quench=8.5
Cc1ccc(/C=C2\C(=O)NC(=S)N(c3ccc(F)cc3)C2=O)s1 | 7 | 19 | 15 | 4 | 39 | 4 | . | .
Oc1ccc(-[n+]2c(-c3ccccc3)cc(-c3ccccc3)cc2-c2ccccc2)cc1 | 5 | 12 | 81* | 0 | 22 | . | . | . | NTR1 ag confirm=84*
COc1ccccc1C1CC2CCC(C1OC(C)=O)N2Cc1ccccc1 (stereo not drawn) | 20 | -8 | 1 | 0 | 1 | -23 | . | .
COc1cc(C=C2C(=O)NC(=O)NC2=O)ccc1OCc1ccc([N+](=O)[O-])cc1 | 10 | -27 | . | . | -3 | 3 | . | .
NC(=O)C1CCN(/C=C2\C(=O)NC(=O)N(Cc3ccco3)C2=O)CC1 | 10 | 8 | 1 | 47* | 1 | 1 | 20 | 99
O=C(O)CSC(=S)N1CC2CC(C1)c1cccc(=O)n1C2 (stereo not drawn) | 15 | 18 | 2 | 2 | 7 | 4 | . | .
CN1C(=O)/C(=C/c2cccn2-c2ccc3ccccc3c2)C(=O)NC1=S | -1 | -5 | 46* | 0 | 47* | 8 | . | . | NTR1 ag confirm=66*
C[N+](C)(C)CCOC(=O)CBr | 11 | -9 | 3 | 14 | 2 | . | 0 | 104
CCCCCCC[n+]1ccc(-c2cc[n+](CCCCCCC)cc2)cc1 | 14 | . | 9 | 0 | -8 | 3 | . | .
CCC(=NCc1ccco1)c1c(O)n(-c2ccc(Cl)cc2)c(=O)[nH]c1=O | -5 | 34 | 2 | 0 | 5 | 9 | . | .

Screening results as filed in PubChem.
